The test system of experiment [1] is SK-N-MC. As to the kind of experiment: Antiproliferative activity against human SK-N-MC cells by MTT assay. The experiment is classed as functional, cell-based. The method in brief: (§1)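 MTT colour formation, shown to be directly proportional to viable cell number counted by Trypan blue, was used to read growth of SK-N-MC neuroepithelioma or mortal MRC-5 fibroblast cells. IC50 values are given as mean ± SD of 3 experiments.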
Background: Tetrazolium dyes change colour on reduction, which living cells bring about.

Experiment [2] deals with SK-N-MC. As to the kind of experiment: Effect on iron efflux in human SK-N-MC cells assessed as cellular iron release. Also noted: concentration or dose not given beside the values. The experiment is classed as functional. The method in brief: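 SK-N-MC cells were prelabeled with 59Fe-transferrin (0.75 µM) for 3 h at 37 °C, washed four times with ice-cold PBS, then incubated with chelator (50 µM). Overlying medium was separated from cells, and released versus retained 59Fe was gamma-counted in supernatant and cell pellet. Mean ± SD of 3 experiments, 3 determinations each.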

The test system of experiment [3] is MRC5. In words: Antiproliferative activity against human MRC5 cells by MTT assay. In kind it is cell-based. The method in brief: as §1
The subject of experiment [4] is SK-N-MC. In words: Inhibition of cellular iron uptake from 59Fe]transferrin in human SK-N-MC cells at 50 uM relative to control. To be noted: values are per cent of control. In kind it is functional. The method in brief: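 Cells were co-incubated for 3 h at 37 °C with 59Fe-transferrin (0.75 µM) plus chelator (50 µM), then washed four times in ice-cold PBS. Pronase (1 mg/mL, 30 min, 4 °C) stripped membrane-bound 59Fe, and the Pronase-insensitive fraction was counted as internalized. Values are % of control, mean ± SD of 3 experiments with 3 determinations each.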

SMILES strings stand for the structures. A value given as a limit tells only on which side of the number the result lay.

With `O=C(N/N=C/c1ccccc1O)c1ccccc1` [SALICYLALDEHYDE BENZOYL HYDRAZONE], in experiment [1], the IC50 is 3230 nM.

`O=C(N/N=C/c1c(O)ccc2ccccc12)c1ccncc1` showed an IC50 in experiment [1] of 590 nM. Besides, the Activity in experiment [2] is given as 44%.

Consider `Oc1ccccc1/C=N/NC(=S)c1ccccc1` [SALICYLALDEHYDE THIOBENZOYL HYDRAZONE], for which the 50% inhibitory concentration (IC50) in experiment [1] amounted to 24500 nM; in experiment [3] it was 57000 nM. Moreover, in experiment [2], the Activity came to 37%. Also, in experiment [4], the response, % of control at 50 µM was 20%.

In turn, `Cc1ncc(CO)c(/C=N/NC(=O)c2ccccc2)c1O` [PYRIDOXAL BENZOYL HYDRAZONE] displayed a concentration for half-maximal inhibition (IC50) in experiment [1] of 31800 nM.

In experiment [1], `CN(C)C(=S)NN=C(c1ccccn1)c1ccccn1` gave an IC50 of 2 nM. Moreover, the Activity in experiment [2] is reported as 44%.

In turn, `O=C(N/N=C/c1c(O)ccc2ccccc12)c1ccccc1` returned an IC50 in experiment [1] of 990 nM.

The compound `O=C(N/N=C(/c1ccccc1)c1ccccn1)c1ccccc1` displayed an IC50 in experiment [1] of 1470 nM.

Take `S=C(N/N=C(/c1ccccc1)c1ccccn1)c1ccccc1`: the IC50 in experiment [1] is 11 nM; in experiment [3], 530 nM.

Consider `Cc1ncc(CO)c(/C=N/NC(=O)c2ccncc2)c1O` [PYRIDOXAL ISONICOTINOYL HYDRAZONE], for which the Activity in experiment [2] amounted to 44%.

In experiment [1], `NC(=S)N/N=C/c1ncccc1N` [TRIAPINE] displayed an IC50 of 540 nM.

In experiment [1], `O=C(NN=C(c1ccccn1)c1ccccn1)c1ccccc1` came in with an IC50 of 1240 nM.

As for `S=C(NN=C(c1ccccn1)c1ccccn1)c1ccccc1`, the 50% inhibitory concentration (IC50) turned out to be 12 nM in experiment [1] and 750 nM in experiment [3]. Also, the Activity in experiment [2] was 37%. The response, % of control at 50 µM in experiment [4] is 20%.

Turning to `Oc1ccc2ccccc2c1/C=N/NC(=S)c1ccccc1`, the concentration for half-maximal inhibition (IC50) in experiment [1] stood at 2530 nM; in experiment [3] it was 3890 nM. Also, in experiment [2], the Activity was found to be 37%. This compound also displayed a response, % of control at 50 µM in experiment [4] of 20%.

For `CC(=O)N(O)CCCCCNC(=O)CCC(=O)N(O)CCCCCNC(=O)CCC(=O)N(O)CCCCCN` [DEFEROXAMINE], the IC50 in experiment [1] worked out at 14200 nM. Also, in experiment [2], the Activity was 17%.

For the compound `Cc1ncc(CO)c(/C=N/NC(=S)c2ccccc2)c1O` [PYRIDOXAL THIOBENZOYL HYDRAZONE], the half-maximal inhibitory concentration (IC50) in experiment [1] is 58200 nM; in experiment [3], more than 80000 nM.

What is called IC50 is the concentration that gives 50% inhibition.
